Results taken from ChEMBL document CHEMBL1155429, “Discovery of a biaryl cyclohexene carboxylic acid (MK-6892): a potent and selective high affinity niacin receptor full agonist with reduced flushing profiles in animals as a preclinical candidate” (J Med Chem, 2010).
The source made the active and inactive calls.

How the values were obtained:
Rattus norvegicus [1] = assay: (§1) Volume of distribution in rat at 1.0 mg/kg, iv or 2 mg/kg, po; format: ADME, organism-based; conditions: in vivo
Procedure, shortened: (§2)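 PK: iv 1.0 mpk in DMSO/Tween-80/water (5:10:85) for rats, EtOH/PEG400/water (10:40:50) for dogs and monkeys; oral 2 mpk in 0.5% methylcellulose for rats and dogs.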

Rattus norvegicus [2] = assay: (§3) Bioavailability in rat at 1.0 mg/kg, iv or 2 mg/kg, po; format: ADME, organism-based; conditions: in vivo; procedure, shortened: as §2
Rattus norvegicus [3] = assay: (§4) Half life in rat at 1.0 mg/kg, iv or 2 mg/kg, po; format: ADME, organism-based; conditions: in vivo; procedure, shortened: as §2
Rattus norvegicus [4] = assay: Antilipolytic activity in po dosed rat assessed as reduction plasma free fatty acids levels
[5] = Toxicity in po dosed dog assessed as Cmax at which threshold dose of vasodilation occurs in ears by spectrocolorimetry; format: organism-based, Canis lupus familiaris; conditions: in vivo, read-out: Activity
Procedure, shortened: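 Oral dosing in conscious dogs; Cmax(TDV) = average maximal blood compound level at the threshold dose for vasodilation, which was assessed by ear spectrocolorimetry.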

Canis familiaris [6] = assay: Antilipolytic activity in po dosed dog assessed as reduction plasma free fatty acids levels; conditions: Canis lupus familiaris
Canis familiaris [7] = assay: Antilipolytic activity in po dosed dog assessed as drug concentration causing maximum reduction plasma free fatty acids levels; format: functional, Canis lupus familiaris
Procedure, shortened: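 Dose-based dog measure: dose producing maximal plasma FFA suppression after oral dosing in fasted conscious dogs, read from oral dose-ranging FFA data.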

Mus musculus [8] = assay: Antilipolytic activity in wild-type C57BL/6 mouse assessed as reduction plasma free fatty acids levels at 100 mg/kg, po after 15 mins; format: functional; parameters: scale not given: the % may be the effect or the level left
Procedure, shortened: (§5)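 Fed wild-type or NA receptor null mice on C57Bl/6 background dosed orally at 100 mpk; blood drawn 15 min postdose for plasma FFA and compound blood level; n = 8/group.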

Canis familiaris [9] = assay: Toxicity in po dosed dog assessed as threshold dose at which induction of flushing-mediated-vasodilation occurs in ears by spectrocolorimetry; format: functional, Canis lupus familiaris
Procedure, shortened: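 Conscious dogs dosed orally; flushing scored by ear spectrocolorimetry plus vocal and physical agitation; threshold dose = dose causing vasodilation in a subset of animals.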

Rattus norvegicus [10] = assay: Toxicity in ip dosed rat assessed as induction of induction of flushing-mediated vasodilation in ears by laser doppler flowmetry; format: functional
Mus musculus [11] = assay: Antilipolytic activity in NA-receptor null C57BL/6 mouse assessed as reduction plasma free fatty acids levels at 100 mg/kg, po after 15 mins; format: functional, organism-based; parameters: dose 100 mg/kg; procedure, shortened: as §5
Canis lupus familiaris = species: Canis lupus familiaris; assay: (§6) Agonist activity at dog nicotinic acid receptor by [35S]GTPgammaS binding assay; format: functional
Procedure, shortened: (§7)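 [35S]GTPγS exchange functional assay on membranes from cells expressing the dog NA receptor; full agonism judged relative to NA; EC50 determined.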

[12] = target: Hydroxycarboxylic acid receptor 1 (Homo sapiens) (UniProt Q9BXC0); assay: Binding affinity to GPR81
Chain of Hydroxycarboxylic acid receptor 1 (Homo sapiens) (Q9BXC0 whole entry): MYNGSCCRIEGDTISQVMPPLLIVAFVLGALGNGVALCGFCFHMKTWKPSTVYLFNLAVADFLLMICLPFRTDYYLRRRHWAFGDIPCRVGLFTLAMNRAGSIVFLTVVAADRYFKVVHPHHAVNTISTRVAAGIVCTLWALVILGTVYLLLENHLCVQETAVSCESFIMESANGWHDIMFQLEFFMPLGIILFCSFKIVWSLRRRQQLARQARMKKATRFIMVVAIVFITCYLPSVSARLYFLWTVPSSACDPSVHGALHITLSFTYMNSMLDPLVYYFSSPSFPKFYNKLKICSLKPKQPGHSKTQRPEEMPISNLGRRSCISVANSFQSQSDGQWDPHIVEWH

[13] = target: Hydroxycarboxylic acid receptor 3 (Homo sapiens) (UniProt P49019); assay: Binding affinity to GPR109B
Chain of Hydroxycarboxylic acid receptor 3 (Homo sapiens) (P49019 whole entry): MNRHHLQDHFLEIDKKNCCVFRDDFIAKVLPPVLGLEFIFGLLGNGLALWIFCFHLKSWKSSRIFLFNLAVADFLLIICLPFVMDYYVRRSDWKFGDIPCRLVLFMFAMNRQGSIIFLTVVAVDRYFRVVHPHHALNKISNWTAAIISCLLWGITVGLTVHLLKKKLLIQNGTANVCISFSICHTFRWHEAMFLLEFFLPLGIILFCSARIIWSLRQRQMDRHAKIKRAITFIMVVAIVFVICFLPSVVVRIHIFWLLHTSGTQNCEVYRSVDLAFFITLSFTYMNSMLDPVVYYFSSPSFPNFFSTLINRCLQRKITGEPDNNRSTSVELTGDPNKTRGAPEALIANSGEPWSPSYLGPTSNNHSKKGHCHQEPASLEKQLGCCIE

[14] = Clearance in dog at 1.0 mg/kg, iv or 2 mg/kg, po; format: ADME, organism-based, Canis lupus familiaris; conditions: in vivo; procedure, shortened: as §2
[15] = as §1; format: ADME, organism-based; conditions: in vivo; procedure, shortened: as §2
[16] = Volume of distribution in dog at 1.0 mg/kg, iv or 2 mg/kg, po; format: ADME, organism-based, Canis lupus familiaris; conditions: in vivo; procedure, shortened: as §2
[17] = Clearance in rat at 1.0 mg/kg, iv or 2 mg/kg, po; format: ADME, organism-based; conditions: in vivo; procedure, shortened: as §2
[18] = Bioavailability in dog at 1.0 mg/kg, iv or 2 mg/kg, po; format: ADME, organism-based, Canis lupus familiaris; conditions: in vivo; procedure, shortened: as §2
[19] = Half life in dog at 1.0 mg/kg, iv or 2 mg/kg, po; format: ADME, organism-based, Canis lupus familiaris; conditions: in vivo; procedure, shortened: as §2
[20] = as §3; format: ADME, organism-based; conditions: in vivo; procedure, shortened: as §2
[21] = as §4; format: ADME, organism-based; conditions: in vivo; procedure, shortened: as §2
[22] = Volume of distribution in mouse at 1.0 mg/kg, iv or 2 mg/kg, po; format: ADME, organism-based; conditions: in vivo
[23] = Volume of distribution in rhesus monkey at 1.0 mg/kg, iv or 2 mg/kg, po; format: ADME, organism-based, Macaca mulatta; conditions: in vivo; procedure, shortened: as §2
[24] = Clearance in rhesus monkey at 1.0 mg/kg, iv or 2 mg/kg, po; format: ADME, organism-based, Macaca mulatta; conditions: in vivo; procedure, shortened: as §2
Rattus norvegicus [25] = assay: Toxicity in rat assessed as induction of flushing-mediated vasodilation in ears at 100 mg/kg, sc by laser doppler flowmetry; conditions: in vivo
[26] = Half life in rhesus monkey at 1.0 mg/kg, iv or 2 mg/kg, po; format: ADME, organism-based, Macaca mulatta; conditions: in vivo; procedure, shortened: as §2
[27] = Drug level in NA-receptor null C57BL/6 mouse blood at 100 mg/kg, po after 15 mins; format: ADME, organism-based; parameters: dose 100 mg/kg, route oral; procedure, shortened: as §5
Cytochrome P450 2C8 = target: T1, Cytochrome P450 2C8 (Homo sapiens, UniProt P10632); assay: Inhibition of CYP2C8; format: ADME
T1 sequence (P10632 whole entry): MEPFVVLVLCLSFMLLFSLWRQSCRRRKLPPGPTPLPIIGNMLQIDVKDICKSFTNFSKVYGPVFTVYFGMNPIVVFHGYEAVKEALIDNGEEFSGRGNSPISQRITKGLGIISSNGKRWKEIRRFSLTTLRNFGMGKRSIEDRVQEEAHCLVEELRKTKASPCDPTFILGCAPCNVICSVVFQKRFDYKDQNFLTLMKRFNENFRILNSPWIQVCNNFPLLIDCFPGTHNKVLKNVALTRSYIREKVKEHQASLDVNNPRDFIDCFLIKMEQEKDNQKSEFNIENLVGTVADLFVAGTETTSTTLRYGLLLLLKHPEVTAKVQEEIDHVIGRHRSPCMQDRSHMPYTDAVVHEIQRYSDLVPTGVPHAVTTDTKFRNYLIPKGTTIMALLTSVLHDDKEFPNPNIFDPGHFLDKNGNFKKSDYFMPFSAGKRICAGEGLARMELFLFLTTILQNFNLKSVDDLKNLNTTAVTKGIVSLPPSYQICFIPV
Procedure, shortened: (§8)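 CYP2C8, 2D6 and 3A4 inhibition measured as IC50.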

[28] = Drug level in wild-type C57BL/6 mouse blood at 100 mg/kg, po after 15 mins; format: ADME, organism-based; parameters: dose 100 mg/kg, route oral; procedure, shortened: as §5
Rattus norvegicus [29] = assay: Toxicity in rat assessed as induction of induction of flushing-mediated vasodilation in ears at 100 mg/kg, sc by laser doppler flowmetry; format: functional, organism-based; parameters: dose 100 mg/kg
Procedure, shortened: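 Anesthetized rats dosed subcutaneously in a dose-ranging study; ear blood perfusion monitored by laser Doppler flowmetry; n ≥ 5 per group.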

Rattus norvegicus [30] = assay: Plasma concentration in rat at 100 mg/kg, ip; format: ADME, organism-based; parameters: dose 100 mg/kg, route intraperitoneal; conditions: in vivo
[31] = as §6; format: functional, Canis lupus familiaris; procedure, shortened: as §7
Rattus norvegicus [32] = assay: Antilipolytic activity in rat assessed as reduction plasma free fatty acids levels at 100 mg/kg, po; format: functional; parameters: scale not given: the % may be the effect or the level left
Procedure, shortened: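 Conscious rats dosed orally, dose range 1–100 mpk; plasma FFA measured over 4 h and expressed relative to t = 0 level; n ≥ 5 per group.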

Canis familiaris [33] = assay: Antilipolytic activity in dog assessed as reduction plasma free fatty acids levels at 100 mg/kg, po; format: functional, Canis lupus familiaris; parameters: scale not given: the % may be the effect or the level left
Procedure, shortened: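 Fasted conscious dogs dosed orally; plasma FFA followed over time relative to baseline; n = 3-7 per group.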

Cytochrome P450 2D6 = Cytochrome P450 2D6 (Homo sapiens, UniProt P10635); assay: Inhibition of CYP2D6; format: ADME; procedure, shortened: as §8
Chain of Cytochrome P450 2D6 (P10635 whole entry): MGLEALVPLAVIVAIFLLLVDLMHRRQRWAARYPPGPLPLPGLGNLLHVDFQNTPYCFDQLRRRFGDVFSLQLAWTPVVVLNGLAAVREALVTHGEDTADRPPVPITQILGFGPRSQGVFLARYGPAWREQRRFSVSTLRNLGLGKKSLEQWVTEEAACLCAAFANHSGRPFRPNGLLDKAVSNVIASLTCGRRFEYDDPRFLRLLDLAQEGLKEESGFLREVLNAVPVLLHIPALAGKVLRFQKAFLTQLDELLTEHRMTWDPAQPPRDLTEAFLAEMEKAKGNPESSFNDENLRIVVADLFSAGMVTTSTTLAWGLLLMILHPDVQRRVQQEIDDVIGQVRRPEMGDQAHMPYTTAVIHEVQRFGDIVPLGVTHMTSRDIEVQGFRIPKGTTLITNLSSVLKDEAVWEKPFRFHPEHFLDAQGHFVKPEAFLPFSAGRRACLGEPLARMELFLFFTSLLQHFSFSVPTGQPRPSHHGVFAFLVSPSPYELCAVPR

[34] = Clearance in mouse at 1.0 mg/kg, iv or 2 mg/kg, po; format: ADME, organism-based; conditions: in vivo
[35] = Bioavailability in mouse at 1.0 mg/kg, iv or 2 mg/kg, po; format: ADME, organism-based; conditions: in vivo
Rattus norvegicus [36] = assay: Toxicity in rat assessed as flushing-mediated vasodilation at 100 mg/kg, ip by laser doppler flowmetry; format: functional, organism-based; parameters: dose 100 mg/kg
[37] = Bioavailability in rhesus monkey at 1.0 mg/kg, iv or 2 mg/kg, po; format: ADME, organism-based, Macaca mulatta; conditions: in vivo; procedure, shortened: as §2
[38] = Half life in mouse at 1.0 mg/kg, iv or 2 mg/kg, po; format: ADME, organism-based; conditions: in vivo
Cytochrome P450 2C9 = Cytochrome P450 2C9 (Homo sapiens, UniProt P11712); assay: Inhibition of CYP2C9; format: ADME
Chain of Cytochrome P450 2C9 (P11712 whole entry): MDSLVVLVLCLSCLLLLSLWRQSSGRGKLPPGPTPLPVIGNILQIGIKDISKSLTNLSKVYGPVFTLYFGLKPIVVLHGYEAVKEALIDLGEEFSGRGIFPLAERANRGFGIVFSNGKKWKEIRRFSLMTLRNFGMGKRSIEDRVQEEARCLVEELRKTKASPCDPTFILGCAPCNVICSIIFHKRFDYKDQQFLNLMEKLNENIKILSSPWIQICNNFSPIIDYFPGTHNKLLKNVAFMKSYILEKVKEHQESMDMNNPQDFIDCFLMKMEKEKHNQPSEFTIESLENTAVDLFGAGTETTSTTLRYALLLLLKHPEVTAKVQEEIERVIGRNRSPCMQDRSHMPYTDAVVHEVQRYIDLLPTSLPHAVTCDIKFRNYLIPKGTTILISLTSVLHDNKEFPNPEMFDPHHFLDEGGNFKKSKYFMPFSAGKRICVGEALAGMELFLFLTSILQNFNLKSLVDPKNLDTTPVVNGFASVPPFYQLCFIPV

CC(Cc1nc(-c2ccc(O)cn2)no1)C(=O)NC1=C(C(=O)O)CCCC1 (single isomer, unassigned; enantiomer B) [listing 1 of 2 here]
Vd (Rattus norvegicus [1]): 0.25 L/kg
F (Rattus norvegicus [2]): 23%
t1/2 (Rattus norvegicus [3]): 4.1 h

O=C(O)c1cccnc1 [NIACIN]
EC50 (Rattus norvegicus [4]): 2.2 µM
Cmax [5]: 14.6 µM
EC50 (Canis familiaris [6]): 2.7 µM
Activity (Canis familiaris [7]): 6 mg/kg
Activity (Mus musculus [8]): 43%
Activity (Canis familiaris [9]): 3 mg/kg
Activity (Rattus norvegicus [10]): 9.4 µM
Activity (Mus musculus [11]): inactive

CC(Cc1nc(-c2ccc(O)cn2)no1)C(=O)NC1=C(C(=O)O)CCCC1 (single isomer, unassigned) [listing 1 of 2 here]
Activity (Canis lupus familiaris): Active
Activity [12]: inactive
Activity [13]: inactive

CC(Cc1nc(-c2ccc(O)cn2)no1)C(=O)NC1=C(C(=O)O)CCCC1 (single isomer, unassigned; enantiomer B) [listing 2 of 2 here]
Activity (Canis lupus familiaris): Active
Activity [12]: inactive
Activity [13]: inactive

O=C(CCc1nc(-c2ccc(O)cn2)no1)NC1=C(C(=O)O)CCCC1
clearance [14]: 1.3 mL/min/kg
Vd [15]: 0.11 L/kg
Vd [16]: 0.18 L/kg
clearance [17]: 2 mL/min/kg
bioavailability [18]: 33%
half-life [19]: 2.1 h
Activity (Canis lupus familiaris): Active
bioavailability [20]: 22%
Activity [12]: inactive
half-life [21]: 2 h
Activity [13]: inactive

O=C(CCc1nc(-c2ccc(O)cn2)no1)Nc1ccccc1C(=O)O
Activity (Canis lupus familiaris): Active
Activity [12]: inactive
Activity [13]: inactive

CC(C)(Cc1nc(-c2ccc(O)cn2)no1)C(=O)NC1=C(C(=O)O)CCCC1
EC50 (Rattus norvegicus [4]): 67 µM
Vd [22]: 0.2 L/kg
Cmax [5]: 182 µM
clearance [14]: 1.8 mL/min/kg
Vd [23]: 0.08 L/kg
clearance [24]: 0.4 mL/min/kg
Activity (Rattus norvegicus [25]): Toxic
half-life [26]: 4.9 h
concentration at 0.25 h [27]: 148 µM
Vd [15]: 0.15 L/kg
Vd [16]: 0.27 L/kg
clearance [17]: 0.4 mL/min/kg
EC50 (Canis familiaris [6]): 16.5 µM
IC50 (Cytochrome P450 2C8): > 100 µM
bioavailability [18]: 90%
Activity (Canis familiaris [7]): 10 mg/kg
concentration at 0.25 h [28]: 229 µM
Activity (Rattus norvegicus [29]): Toxic
Activity (Mus musculus [8]): 36%
concentration (Rattus norvegicus [30]): 555 µM
Activity (Canis familiaris [9]): 100 mg/kg
half-life [19]: 7.6 h
EC50 [31]: 1.3 µM
bioavailability [20]: 24%
Activity (Rattus norvegicus [32]): 85%
Activity (Canis familiaris [33]): 85%
Activity [12]: inactive
IC50 (Cytochrome P450 2D6): > 100 µM
clearance [34]: 1.3 mL/min/kg
bioavailability [35]: 45%
Activity (Rattus norvegicus [10]): 560 µM
Activity (Mus musculus [11]): inactive
Activity (Rattus norvegicus [36]): Toxic
bioavailability [37]: 14%
half-life [21]: 4.3 h
half-life [38]: 6.4 h
IC50 (Cytochrome P450 2C9): 39 µM
Activity [13]: inactive

CC(Cc1nc(-c2ccc(O)cn2)no1)C(=O)NC1=C(C(=O)O)CCCC1 (single isomer, unassigned) [listing 2 of 2 here]
Vd [15]: 0.21 L/kg
clearance [17]: 1.1 mL/min/kg
bioavailability [20]: 19%
half-life [21]: 3.6 h
